# NPY Y2 blocker: NPY-Y2 receptor antagonists, primary screen, cell-based; Neuropeptide Y receptor type 2 (Homo sapiens), P49146; NPY-Y2 expressing cells, antagonist mode; inhibition, % at 2.7 µM; 0.99% of 140,000 active; in the data active means inhibition above about 17%
# Target sequence (P49146 whole entry, looked up): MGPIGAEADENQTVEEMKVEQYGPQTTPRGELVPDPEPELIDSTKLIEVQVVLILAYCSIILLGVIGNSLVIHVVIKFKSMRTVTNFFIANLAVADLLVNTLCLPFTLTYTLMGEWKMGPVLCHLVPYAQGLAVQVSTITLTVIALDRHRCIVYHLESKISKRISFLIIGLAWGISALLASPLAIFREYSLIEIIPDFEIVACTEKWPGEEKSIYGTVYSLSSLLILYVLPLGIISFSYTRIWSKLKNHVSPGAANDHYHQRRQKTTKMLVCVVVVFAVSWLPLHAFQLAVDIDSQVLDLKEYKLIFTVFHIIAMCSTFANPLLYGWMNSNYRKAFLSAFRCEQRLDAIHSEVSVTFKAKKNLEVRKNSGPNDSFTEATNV
# NPY2 pot ag: NPY-Y2 potentiators or agonists, primary screen, cell-based. Neuropeptide Y receptor type 2 (Homo sapiens), P49146. cells expressing NPY-Y2, potentiator/agonist read-out. activation, % at 3.6 µM. 0.45% of 220,000 active. AID 1359, 2008; in the data active means activation above about 27%;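 further: cells stimulated with NPY near EC25 plus isoproterenol at EC100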
# MT stabilizer: microtubule stabilizers in HeLa cells, primary screen, imaging, high-content imaging | 0.83% of 200,000 active | HeLa tubulin immunostaining HCS, 24 h; share of cells brighter than vehicle mean+2SD | AID 2205, 2009 | % tubulin-high responders, % at 10 µM;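 active means plate Z-score above 3 for both tubulin-high and condensed-nucleus cell shares, with cell loss under 80%, at 10 µM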;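 further: anti alpha tubulin signal scored within the nucleus-defined area of each cell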
# b-catenin transl: modulators of beta-catenin nuclear translocation, primary screen, imaging, HeLa cells, immunofluorescence, high-content; nuclear translocation activity, % at 5 µM; 0.3% of 190,000 active; AID 1665, 2009;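 active means nuclear translocation activity above 50% at 5 µM, with a well cell count of 50 or more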;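 further: per-cell ratio of nuclear to cytoplasmic median beta-catenin stain intensity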
#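 Read-out: Nuclear/cytoplasmic beta-catenin signal ratio, % activation | Assay system: Human HeLa cell line | Times: 24 h compound exposure at 37°C, 5% CO2 | Signal: Fluorescence imaging of beta-catenin antibody stain plus DAPI | Dosing: 5 µM primary, 0.02–20 µM confirmation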
# NPY-Y1 antag: NPY-Y1 receptor antagonists, primary screen, cell-based; HEK293-CNG Y1 cells, membrane potential fluorescence; NPY at EC95, then isoproterenol; inhibition, % at 3.6 µM; 1% of 200,000 active; AID 1040, 2008;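 active means inhibition above the campaign mean inhibition of all tested compounds plus 3 SD, cut at about 20% in these data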
#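 Material: HEK293 Y1/CNG channel cell line; also added: NPY (25 nM), isoproterenol (1 µM), Ro 20-1724 (25 µM); doses: one concentration, 3.6 µM, in 0.4% DMSO; schedule: compound incubation 1 h at room temperature, readout 45 min post-stimulation; technique: membrane potential fluorescence; measure: fluorescence ratio normalized to % inhibition between controls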
# NPY-Y1 PAM-ag: NPY-Y1 receptor potentiators or agonists, primary screen, cell-based; NPY-Y1 expressing cells, potentiator/agonist activation; Neuropeptide Y receptor type 1 (Homo sapiens), P25929; 0.37% of 220,000 active; AID 1304, 2008; activation, % at 3.6 µM; in the data active means activation above about 33%, passing the limit was not always enough;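 further: cells stimulated with NPY at EC10 then isoproterenol at EC100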
# NPY1 antag ctr: NPY-Y1 receptor antagonists, selectivity check, counter-screen for NPY-Y2 antagonist project, cell-based; inhibition, % at 3.6 µM; shares compounds with NPY Y2 blocker; cell-based NPY-Y1 antagonism counterscreen; 19% of 710 active; in the data active means inhibition above about 20%;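 further: cells challenged with NPY then isoproterenol with cAMP sensed through a CNG channel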
# NPY-Y2 ant conf: NPY-Y2 receptor antagonists, retest of hits, confirmation, HEK293-CNG cells, membrane potential fluorescence, triplicate | shares compounds with NPY Y2 blocker | 32% of 710 active | AID 1257, 2008 | inhibition, % at 2.8 µM | HEK293 NPY-Y2 CNG channel;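 active means mean inhibition of triplicate wells above the hit cutoff set in the primary screen, cut at about 17% in these data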
# Numbers stand for hits; - = inactive; . = no result shown. A selection: hits, their analogues and other compounds. The true share with any hit is near 2.6%.
SMILES,NPY Y2 blocker,NPY2 pot ag,MT stabilizer,b-catenin transl,NPY-Y1 antag,NPY-Y1 PAM-ag,NPY1 antag ctr,NPY-Y2 ant conf
COc1cc2c(cc1NC(=O)C(c1ccccc1)c1ccccc1)CCCC2,20,-,-,.,-,-,-,-
COc1ccccc1CN(C(=O)c1ccco1)C(C(=O)NC1CCCC1)c1ccncc1 (centres undefined),-,-,-,-,-,-,.,.
Cc1cc(C)nc(N2CCCC(C(=O)Nc3ccc4c(c3)OCO4)C2)n1 (centres undefined),-,-,-,-,-,-,.,.
CCOC(=O)c1nn(-c2ccc(F)cc2)c2nc(-c3ccccc3)c(C#N)c(=O)n12,19,-,-,-,-,-,-,-
CCOC(=O)C1CCN(C(=O)CCNC(=O)c2cc(OC)c(OC)c(OC)c2)CC1,-,-,-,.,-,-,.,.
COc1ccc(/C=N/OC(=O)c2ccc(Cl)cc2)c(Cl)c1OC,.,-,.,-,.,-,.,.
COc1ccc(Cc2nc(C(=O)Nc3ccccc3)cs2)cc1,18,-,-,-,-,-,-,-
COc1ccc(OC)c(S(=O)(=O)N2CCC(C(=O)N3CCc4ccccc4C3)CC2)c1,-,-,-,.,-,-,.,.
CNC(=O)c1cc(NC(=O)CCn2nc(-c3ccc(C)cc3)c3ccccc3c2=O)ccc1OC,.,-,.,-,.,-,.,.
O=C(c1ccco1)N1CCN(CC(=O)N2CCCc3c2c(=O)oc2ccc(O)cc32)CC1,-,-,-,-,-,-,.,.
CCC(c1nnnn1CCc1ccccc1)N(Cc1ccco1)Cc1cc2cc(C)cc(C)c2[nH]c1=O (centres undefined),17,-,-,-,-,-,-,-
O=C(CSc1nnnn1-c1ccc(Cl)cc1)NC(=O)Nc1ccc2c(c1)OCCO2,20,-,-,-,-,-,-,-
Cc1cc(/C=N/n2cnnc2)c(C)n1-c1ccc(OCc2ccc(Cl)cc2Cl)cc1,22,-,-,.,-,-,21,24
Cc1nn(-c2ccccc2)c(C)c1/C=N/NC(=O)c1cc(C(C)(C)C)[nH]n1,-,-,-,-,-,-,.,.
Cc1cccc(NC(=S)NNC(=S)NCc2ccccc2)c1,29,-,-,.,-,-,-,22
CC(C)(C)NC(=O)C(c1ccc(F)cc1)N(Cc1ccco1)C(=O)Cn1nnc(-c2cccs2)n1 (centres undefined),24,-,-,-,-,-,-,-
COc1ccccc1Cn1c(-c2ccccc2OC)nc2ccccc21,-,-,-,-,-,-,.,.
COc1ccc(C2Nc3ccccc3C(=O)N2c2ccc(C)cc2)cc1Cn1cc([N+](=O)[O-])cn1 (centres undefined),19,-,-,-,-,-,27,63
O=C(NC(Nc1nc2ccc([N+](=O)[O-])cc2s1)(C(F)(F)F)C(F)(F)F)c1cccnc1,18,33,-,-,-,48,-,-
O=C(CSc1ncn(-c2ccccc2)n1)Nc1ccc2c(c1)OCCO2,18,-,-,-,-,-,27,24
CCN(CC)C(=O)CSc1nc2c(sc(=S)n2-c2ccccc2)c(=O)[nH]1,.,-,-,-,-,-,.,.
COc1ccccc1N1CCN(CC(=O)Nc2ccc(CN3CCCCC3)cc2)CC1,-,-,-,-,-,-,.,.
O=c1[nH]c2ccc(S(=O)(=O)N3CCN(c4ccccc4F)CC3)cc2s1,18,-,-,-,-,-,-,-
CC[n+]1c(/C=C(\C)Nc2ccccc2)sc2ccccc21,23,-,-,-,-,-,-,-
CC(=O)C1=C(C)OC(N)=C(C#N)C1c1cccnc1 (centres undefined),.,-,-,-,-,-,.,.
SMILES,NPY Y2 blocker,NPY2 pot ag,MT stabilizer,b-catenin transl,NPY-Y1 antag,NPY-Y1 PAM-ag,NPY1 antag ctr,NPY-Y2 ant conf
O=C(Cn1cnc2ccccc21)NCc1ccccc1,-,-,-,-,-,-,.,.
CCN(CC)c1ccc(/C=N/Nc2ccc(C)cc2)c(O)c1,-,-,-,-,-,-,.,.
CCOC(=O)c1nc(Nc2ccc(N3CCC(C)CC3)cc2)c2ccccc2n1,.,-,-,-,-,-,.,.
O=C(NC(Nc1nc2ccc([N+](=O)[O-])cc2s1)(C(F)(F)F)C(F)(F)F)c1ccccc1Cl,24,83,-,-,-,55,-,-
CCOC(=O)c1sc(NC(=O)CSc2nc3c(c(=O)n2-c2ccc(C)cc2)SCC3)c(C(=O)OCC)c1C,-,-,-,-,-,-,.,.
Cc1nc2ccccn2c1C(=O)Nc1ccc(Cl)cc1,.,-,-,-,-,-,.,.
Cc1cccc(N2CCN(C(=O)CCCOc3ccccc3)CC2)c1C,19,-,-,.,-,-,-,-
CCN1CCN(Cc2nc3c(c(=O)[nH]c(=O)n3C)n2Cc2ccccc2Cl)CC1,-,-,-,-,-,-,.,.
Cc1cccc(N2CCN(C(=O)C(Cc3ccccc3)n3cccc3)CC2)c1C (centres undefined),26,-,-,-,-,-,-,-
COC(=O)c1ccc(CSc2nc3c(c(=O)n2-c2ccccc2)SCC3)o1,-,-,-,-,-,-,.,.
COc1ccc2[nH]c(=O)c(CN(CCCN(C)C)C(=O)Nc3ccc(F)cc3)cc2c1,-,-,-,-,-,-,.,.
Cc1ccc(SCC(=O)NC(=O)Nc2ccc3c(c2)OCCO3)cc1C,19,-,-,.,-,-,-,-
O=C(Cc1ccccc1)Nn1cnc2ccccc21,25,-,-,-,-,-,-,-
Cc1ccc(C2CC2c2n[nH]c(=S)n2-c2cccc(Cl)c2)cc1 (centres undefined),-,-,-,-,-,-,.,.
O=C(NCCc1ccccc1)C1CCCN1C(=O)Nc1ccc(F)cc1 (centres undefined),-,-,-,-,-,-,.,.
COc1ccc(-c2noc(-c3ccccc3-c3ccccc3)n2)cc1OC,18,-,-,-,-,-,-,-
FC(F)(F)c1ccc(NC(=S)NCc2ccccc2)cc1,.,-,-,-,-,-,.,.
Cc1cc(C(F)F)nn1CC(=O)NCc1ccc(Cl)cc1Cl,17,-,-,.,-,-,-,-
CCCn1c2c(c(=N)c3c1CCC3)CCC2,.,-,.,-,.,-,.,.
O=C(CSc1nc(-c2ccco2)cc(C(F)(F)F)n1)Nc1ccccc1C(F)(F)F,-,-,-,-,-,-,.,.
